Only some compounds are listed: those with a hit (about 0.7% of all), similar ones and a draw of the others.
CaV13 FRET inh – Primary screen for inhibitors of IQ motif and Ca2+-dependent inactivation inhibitor domain binding in CACNA1D, Förster resonance energy transfer in living cells, …. HEK cells, CFP/YFP FRET ICDI-IQ, plate reader, 10 min; percent FRET-ratio fall versus neutral wells. hit rate 0.098% among 340,000. inhibition, % at 12.3 µM;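 active = mean replicate inhibition of at least 30% and at least 1% of replicates passing that level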;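 note: 0% = median of the neutral control wells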
RAD54 inh – RAD54 (human) branch migration inhibition; AID 602329; Q92698; RAD54 Holliday junction branch migration, FAM/BHQ fluorescence; inhibition, % at 10.4 µM; hit rate 0.14% among 360,000;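 active = mean normalized replicate activity at least 40 and at least half of replicates scoring 40 or more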;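 note: 0% = median of neutral control wells and 100% = median of positive control wells; inhibitors cause a drop in the FAM fluorescence signal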
N-glyco inh – blocks N-linked glycosylation in D54 reporter cells | AID 588692 | hit rate 0.23% among 360,000 | reporter increase, % at 12.5 µM | D54 ERlucT glycosylation luciferase reporter, 24 h; percent of 100 nM tunicamycin response;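 active = mean luciferase reporter signal, scaled so untreated is 0 and the glycosylation-blocking control 100, at or above a set limit in every replicate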;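 note: luciferase carries N-glycosylation sites so blocking glycosylation raises the light; 0% = median of neutral control wells and 100% = median of 100 nM tunicamycin wells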
RAD52 anneal inh – RAD52 (human) annealing inhibition | inhibition, % at 18.7 µM | recombinant RAD52 DNA annealing, FRET fluorescence | P43351 | hit rate 0.46% among 360,000 | AID 651710;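 active = every replicate showing at least 50% inhibition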
Target sequence (P43351 whole entry, looked up): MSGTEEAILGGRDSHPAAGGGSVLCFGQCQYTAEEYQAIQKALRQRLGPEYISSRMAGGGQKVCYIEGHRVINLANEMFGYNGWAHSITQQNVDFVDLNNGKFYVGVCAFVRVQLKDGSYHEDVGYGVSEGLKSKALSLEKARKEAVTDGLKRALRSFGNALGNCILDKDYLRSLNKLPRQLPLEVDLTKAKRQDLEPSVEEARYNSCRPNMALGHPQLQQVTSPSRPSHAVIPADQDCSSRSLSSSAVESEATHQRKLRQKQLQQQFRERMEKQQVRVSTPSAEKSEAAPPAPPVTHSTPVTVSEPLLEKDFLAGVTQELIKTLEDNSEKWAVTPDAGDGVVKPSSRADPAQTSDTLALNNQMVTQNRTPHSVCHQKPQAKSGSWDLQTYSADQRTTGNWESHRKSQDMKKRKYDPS
FN deposition inh – fibronectin deposition inhibition; AH1F fibroblasts, Alexa488-fibronectin deposition fluorescence, overnight; hit rate 0.086% among 350,000; inhibition, % at 12.6 µM;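 active = mean inhibition across replicates of 30% or more, regardless of how many single replicates reach that level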;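 note: positive control wells lacked labelled fibronectin entirely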
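material = AH1F fibroblast monolayer depositing Alexa488-labelled fibronectin into matrix | amount = 10000 AH1F cells/well | buffer or medium = DMEM plus 2% serum, read in PBS | incubation = 1 h cell adhesion before compound, then overnight fibronectin incubation | detection = fluorescence at 485 nm excitation, 525 nm emission | evaluation = percent inhibition as loss of matrix-bound fibronectin fluorescence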
Active calls of the source: *; ? = inconclusive; . = not tested or not shown; + = active, no number; ! = not confirmed by another sample.

SMILES	CaV13 FRET inh	RAD54 inh	N-glyco inh	RAD52 anneal inh	FN deposition inh
C[C@H]1CCCCO[C@H](CN(C)S(=O)(=O)c2cccs2)[C@@H](C)CN([C@@H](C)CO)C(=O)c2cc(NS(=O)(=O)c3cn(C)cn3)ccc2O1	.	-2	.	59*	-16
CN1c2ccc(-c3ccccc3)cc2[C@@H]2[C@@H](CCN2C(=O)CN2CCOCC2)[C@@H]1CO	.	4	.	-9	30*
Cc1ccc(S(=O)(=O)N2C[C@H](O)COC[C@H]3O[C@@H](CC(=O)NCC4CCCCC4)CC[C@@H]32)cc1	.	-10	.	34	-5
CC=Cc1ccc2n(c1=O)C[C@@H]1[C@@H](CO)[C@H](C(=O)NCCC)[C@H]2N1C(=O)c1ccccc1 (mixture of isomers)	.	-6	.	-1	.
COc1ccc(NC(=O)Nc2cccc3c2O[C@@H](CN(C)C(=O)Nc2ccccc2)[C@H](C)CN([C@@H](C)CO)C3=O)cc1	.	-1	.	-1	.
COc1cc(-c2cc(NC(C)=O)c3ncc(-c4cc(OC)c(OC)c(OC)c4)n3c2)cc(OC)c1OC	-5	-5	19	-17	-5
C[C@@H]1CN([C@H](C)CO)C(=O)c2ccccc2-c2ccccc2CO[C@H]1CN(C)C(=O)Nc1ccccc1	.	8	.	-2	-7
COc1ccc(S(=O)(=O)N2CCC3(CC2)CN(C(=O)CN(C)C)[C@H](CO)c2c3c3ccc(OC)cc3n2C)cc1	.	.	.	57*	.
CCCCCCCC[n+]1cccc2c3ccccc3ccc21	-19	.	?	39	5
C[C@@H]1CN([C@H](C)CO)C(=O)Cc2cc(NC(=O)CCCN(C)C)ccc2O[C@@H]1CN(C)Cc1ccc(-c2ccccc2)cc1	.	8	.	79*	12
C[C@H](CO)N1C[C@H](C)[C@@H](CN(C)C(=O)Nc2ccc3c(c2)OCO3)Oc2ncc(-c3cncnc3)cc2C1=O	.	6	.	12	.
CC(C)NC(=O)N(C)C[C@@H]1OCCCC[C@@H](C)Oc2ccc(N(C)C)cc2C(=O)N([C@@H](C)CO)C[C@H]1C	.	-10	.	-96	-1
CN1c2ccc(-c3ccccc3)cc2[C@@H]2[C@@H](CCN2C(=O)CN2CCOCC2)[C@H]1CO	.	20	.	-18	-21
COCCOC(=O)c1c(N)n(CCCN2CCOCC2)c2nc3ccccc3nc12	-3	.	4	4	-8
CCCCN(CC)Cc1ccc(CNC(=O)Nc2ccc(Cl)cc2)o1	-3	.	-3	0	31*
COc1ccc2c3c([nH]c2c1)[C@@H](CO)N(C(=O)CN(C)C)CC31CN(Cc2ccccc2)C1	.	.	.	60*	.
O=C(c1ccccc1F)N1CC(=O)N2[C@H](CO)[C@H](c3ccc(-c4ccccc4)cc3)[C@@H]2C1	.	.	.	2	.
COc1ccc(NC(=O)N(C)C[C@H]2OCCCC[C@@H](C)Oc3ccc(NC(=O)NC(C)C)cc3C(=O)N([C@H](C)CO)C[C@H]2C)cc1	.	-1	.	4	.
CCC(=O)Nc1ccc2c(c1)C(=O)N(C)C[C@@H](OC)[C@@H](C)CN(CC1CCOCC1)[C@H](C)CO2	.	6	.	.	.
COc1cccc(N2[C@@H](CC(C)=O)c3ccc(/C=C/C(C)=O)cc3S2(=O)=O)c1	-5	-2	38*	-62	2
c1ncc(-c2ccc(C3[C@@H]4CN(Cc5ccc6c(c5)OCO6)C[C@H]3N4)cc2)cn1 (stereo partly drawn)	.	.	.	51*	9
C[C@@H]1CN([C@H](C)CO)S(=O)(=O)c2ccc(C3=CCCCC3)cc2O[C@H]1CN(C)Cc1ccccc1F	.	2	.	6	.
CO[C@@H]1CN(C)C(=O)c2cc(NS(C)(=O)=O)ccc2OC[C@@H](C)N(CC2CCCCC2)C[C@H]1C	.	-4	.	1	-12
COc1ccc(CN(C)C[C@@H]2Oc3ccc(NC(=O)Nc4ccc(OC)cc4)cc3C(=O)N([C@@H](C)CO)C[C@H]2C)cc1	.	62*	.	16	.
C[C@H](CO)N1C[C@H](C)[C@H](CN(C)C(=O)Nc2ccc(F)cc2)Oc2ccc(NC(=O)Nc3ccc(C(F)(F)F)cc3)cc2C1=O	.	-5	.	-18	.
SMILES	CaV13 FRET inh	RAD54 inh	N-glyco inh	RAD52 anneal inh	FN deposition inh
O=C1C=CC(=O)N1CCCCCCN1C(=O)C=CC1=O	-5	.	.	.	48*
C[C@H](CO)N1C[C@H](C)[C@@H](CN(C)Cc2ccccc2)Oc2ccc(NC(=O)CCCCCC(=O)Nc3ccccc3N)cc2C1=O	-8	6	29*	-19	9
COc1ccc2nc(NCCCNC(=O)c3cc(OC)c(OC)c(OC)c3)c(C#N)cc2c1	-1	-4	4	.	3
CCOc1ccc(Br)cc1C1=NN(C(C)=O)C(c2ccc([N+](=O)[O-])s2)O1 (stereo not drawn)	-19	4	36*	-10	6
N#Cc1c(N2CCCC(O)C2)nc(N)c2c(N)nc3c(c12)CC(=O)N3C12CC3CC(CC(C3)C1)C2 (stereo not drawn)	-6	4	41*	.	-10
CCc1nnc(NC(=O)/C=C/c2ccco2)s1	13	.	15	-35	-4
C[C@@H]1CN([C@@H](C)CO)S(=O)(=O)c2ccc(C#Cc3ccccc3)cc2O[C@H]1CN(C)C(=O)CN(C)C	.	4	.	34	15
CCN(CC)c1ncnc2c1ncn2[C@H]1CN(Cc2ccccc2)C[C@@H](COC(C)=O)O1	-10	-13	0	-142	-20
COc1ccc(CNC(=O)C[C@@H]2C[C@H]3c4cc(NC(=O)C5CCC5)ccc4O[C@H]3[C@H](CO)O2)cc1	.	-4	.	10	-9
Cc1ccccc1-c1ccc(C2[C@@H]3CN(S(=O)(=O)c4ccccc4C)C[C@H]2N3)cc1 (stereo partly drawn)	.	.	.	72*!	4
O=C(/C=C/c1cccc([N+](=O)[O-])c1)c1ccc([N+](=O)[O-])o1	-5	11	-21	-9	-11
C[C@H]1CCCCO[C@H](CN(C)C(=O)Nc2ccc(F)cc2)[C@@H](C)CN([C@@H](C)CO)C(=O)c2cc(NC(=O)c3ccccc3)ccc2O1	.	4	.	15	.
O=C(Nc1cccc(NC(=O)c2cccs2)c1)c1ccc([N+](=O)[O-])o1	-14	-24	59*	-4	7
CCc1cc2c(=O)c(-c3nc4ccccc4[nH]3)coc2c(CN2CCCCC2)c1O	-15	.	0	-5	5
Cc1ccccc1-n1sc2cc(F)ccc2c1=O	7	3	-1	-9	40*
O=C(C[C@@H]1CC[C@H]2[C@@H](COC[C@H](O)CN2S(=O)(=O)c2ccccc2)O1)NCC1CCCCC1	.	-5	.	53*	-4
C[C@H](CO)N1C[C@H](C)[C@@H](CN(C)C(=O)C2CC2)Oc2cc(C#Cc3ccccn3)ccc2S1(=O)=O	.	1	.	-15	-1
COc1cc(-c2cnc3c(NC(C)=O)cc(-c4ccccc4CN(C)C)cn23)cc(OC)c1OC	6	11	40*	-39	2
Cc1[nH][nH]c(=O)c1C(c1ccc(-c2ccc(C(=O)O)cc2)o1)c1c(C)[nH][nH]c1=O	-2	.	7	-16	-3
Cc1ccc(S(=O)(=O)c2cc3c(=O)n4ccccc4nc3n(C)c2=N)cc1	80*	-10	-1	.	-11
COc1ccc(C#Cc2ccc3c(c2)[C@H]2[C@H](CCN2S(=O)(=O)c2cccc(OC)c2)[C@H](CO)N3C)cc1	.	8	.	62*	-15
O=C(NCC#CCOCc1ccccc1)c1ccccc1	37*	-14	1	-68	0
C[C@@H]1CN([C@@H](C)CO)C(=O)Cc2cc(NC(=O)CCCN(C)C)ccc2O[C@H]1CN(C)Cc1ccc(-c2ccccc2)cc1	.	.	.	77*!	-3

Source: PubChem
